# Reference: ChEMBL document CHEMBL1275349 (J Med Chem, 2010)
# Activity calls are given as the source filed them. The rule behind the calls is not given here.
# Experiments:
# [1] = tested on: Strongylocentrotus purpuratus; assay: Agonist activity at NAADP receptor in sea urchin egg homogenate assessed as fold increase in EC50 for induction of Ca2+ release relative to NAADP; format: functional, tissue-based
# [2] = (§1) Agonist activity at NAADP receptor in sea urchin egg homogenate assessed as induction of Ca2+ release by Fluo-3 staining based fluorimetric assay; format: functional, Strongylocentrotus purpuratus
# [3] = tested on: Strongylocentrotus purpuratus; assay: Agonist activity at NAADP receptor in sea urchin egg homogenate assessed as desensitization of NAADP-induced Ca2+ release at => 1 nM treated for 9 mins before NAADP challenge by Fluo-3 staining based fluorimetric assay; format: functional, tissue-based
# How it was run: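 Strongylocentrotus purpuratus egg homogenate (1.25% v/v) diluted in intracellular medium: 250 mM potassium gluconate pH 7.2, 0.5 mM ATP, 4 mM […], creatinine kinase, 3 μM Fluo-3; 17 °C. Ca2+ release read as fluorescence (ex 490/em 535 nm); EC50 from plateau maximum vs concentration, mean of ≥3 determinations. For desensitization, 9 min pretreatment, then 1 μM NAADP challenge; mean±SEM, n = 3.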
# [4] = Displacement of [32P]NAADP from NAADP receptor in sea urchin microsomes after 90 mins by liquid scintillation counting; design: species or system Strongylocentrotus purpuratus, Microsome
# How it was run: (§2)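 Competition binding in sea urchin egg homogenate: 0.2 nM [32P]NAADP plus seven competitor concentrations, incubated together 90 min at 4 °C, in triplicate. Filtered, washed, filter-bound radioactivity counted by liquid scintillation.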
# [5] = tested on: Strongylocentrotus purpuratus; assay: Binding affinity to NAADP receptor in sea urchin microsomes assessed as fold increase in IC50 for displacement of [32P]NAADP from receptor relative to NAADP; details: Microsome
# How it was run: as §2, with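 “scintillation. IC50 from fitted curves over ≥3 experiments; fold value is relative to NAADP IC50.” for “scintillation.”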
# [6] = tested on: Strongylocentrotus purpuratus; assay: as §1; format: functional
# [7] = tested on: Strongylocentrotus purpuratus; assay: Agonist activity at NAADP receptor in sea urchin egg homogenate assessed as induction of Ca2+ release at 2 nM by Fluo-3 staining based fluorimetric assay; format: functional, tissue-based
Compound,fold change (FC) [1],EC50 [2] [µM],IC50 [4] [µM],fold change (FC) [5],Activity [6],Activity [7],Activity [3]
Nc1ncnc2c1ncn2[C@@H]1O[C@H](COP(=O)(O)OP(=O)(O)OC[C@@H]2O[C@H]([n+]3cccc(C(=O)[O-])c3)[C@@H](O)[C@H]2O)[C@@H](O)[C@H]1OP(=O)(O)O,–,–,–,–,Dose-dependent effect,–,–
CCCCc1cc[n+]([C@H]2O[C@@H](COP(=O)(O)OP(=O)(O)OC[C@H]3O[C@@H](n4cnc5c(N)ncnc54)[C@H](OP(=O)(O)O)[C@@H]3O)[C@H](O)[C@@H]2O)cc1C(=O)[O-],> 50000,> 1000,0.465,303,–,–,Active
Nc1cc[n+]([C@H]2O[C@@H](COP(=O)(O)OP(=O)(O)OC[C@H]3O[C@@H](n4cnc5c(N)ncnc54)[C@H](OP(=O)(O)O)[C@@H]3O)[C@H](O)[C@@H]2O)cc1C(=O)[O-],235,4.41,0.141,88,–,–,Active
Nc1ncnc2c1ncn2[C@@H]1O[C@H](COP(=O)(O)OP(=O)(O)OC[C@@H]2O[C@H]([n+]3ccc(-c4ccccc4)c(C(=O)[O-])c3)[C@@H](O)[C@H]2O)[C@@H](O)[C@H]1OP(=O)(O)O,> 50000,> 1000,0.859,540,–,–,Active
Cc1cc[n+]([C@H]2O[C@@H](COP(=O)(O)OP(=O)(O)OC[C@H]3O[C@@H](n4cnc5c(N)ncnc54)[C@H](OP(=O)(O)O)[C@@H]3O)[C@H](O)[C@@H]2O)cc1C(=O)[O-],2200,42.2,0.149,93,Dose-dependent effect,–,Active
[N-]=[N+]=Nc1cc(C(=O)[O-])c[n+]([C@H]2O[C@@H](COP(=O)(O)OP(=O)(O)OC[C@H]3O[C@@H](n4cnc5c(N)ncnc54)[C@H](OP(=O)(O)O)[C@@H]3O)[C@H](O)[C@@H]2O)c1,90,1.69,0.018,11,–,–,Active

# Now from value to molecule, other results behind:
fold change (FC) [1],EC50 [2] [µM],IC50 [4] [µM],fold change (FC) [5],Activity [6],Activity [7],Compound,Activity [3]
> 50000,> 1000,> 100,> 60000,–,–,Nc1ncnc2c1ncn2[C@@H]1O[C@H](COP(=O)(O)OP(=O)(O)OC[C@@H]2O[C@H]([n+]3cc(C(=O)[O-])cc(C(=O)O)c3)[C@@H](O)[C@H]2O)[C@@H](O)[C@H]1OP(=O)(O)O,Active
2.3,0.043,0.0019,1.2,Dose-dependent effect,Active,Cc1cc(C(=O)[O-])c[n+]([C@H]2O[C@@H](COP(=O)(O)OP(=O)(O)OC[C@H]3O[C@@H](n4cnc5c(N)ncnc54)[C@H](OP(=O)(O)O)[C@@H]3O)[C@H](O)[C@@H]2O)c1,Active
1.5,0.0274,0.0017,1.1,Dose-dependent effect,Active,Nc1cc(C(=O)[O-])c[n+]([C@H]2O[C@@H](COP(=O)(O)OP(=O)(O)OC[C@H]3O[C@@H](n4cnc5c(N)ncnc54)[C@H](OP(=O)(O)O)[C@@H]3O)[C@H](O)[C@@H]2O)c1,Active
18,0.352,0.037,23,–,–,CCc1cc(C(=O)[O-])c[n+]([C@H]2O[C@@H](COP(=O)(O)OP(=O)(O)OC[C@H]3O[C@@H](n4cnc5c(N)ncnc54)[C@H](OP(=O)(O)O)[C@@H]3O)[C@H](O)[C@@H]2O)c1,Active
